Bridges are numbered along the chain shown (N, C = ends). Roman numbers before positions name the chains, in order. [ ]: non-standard residue; d: D form. NMeR = CN[C@@H](CCCNC(=N)N)C(=O)O; Api = NC1(C(=O)O)CCNCC1; Dab = NCC[C@H](N)C(=O)O
Columns and labels:
Assay type in all cases: functional
[1] = tested on: Klebsiella pneumoniae; assay: Antimicrobial activity against Klebsiella pneumoniae E363 by broth macrodilution method
Outline: (§1)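 MIC by CLSI-approved broth macrodilution in one-quarter-strength cation-adjusted Mueller Hinton broth, each drug tested alone. Clinical gram-negative isolates were stored frozen at −70°C in double-strength skim milk before testing.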

[2] = tested on: Escherichia coli; assay: Antimicrobial activity against Escherichia coli E393 by broth macrodilution method; outline: as §1
[3] = tested on: Escherichia coli; assay: Antimicrobial activity against Escherichia coli E351 by broth macrodilution method; outline: as §1
[4] = tested on: Klebsiella pneumoniae; assay: Antimicrobial activity against Klebsiella pneumoniae E372 by broth macrodilution method
Outline: (§2)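 CLSI-approved broth macrodilution in one-quarter-strength cation-adjusted Mueller Hinton broth. Each drug was tested alone against each clinical gram-negative isolate to give the MIC. Strains were stored frozen at −70°C in double-strength skim milk before testing.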

[5] = tested on: Klebsiella pneumoniae; assay: Antimicrobial activity against Klebsiella pneumoniae E353 by broth macrodilution method; outline: as §2
[6] = tested on: Klebsiella pneumoniae; assay: Antimicrobial activity against Klebsiella pneumoniae E422 by broth macrodilution method; outline: as §1
[7] = tested on: Klebsiella pneumoniae; assay: Antimicrobial activity against Klebsiella pneumoniae E433 by broth macrodilution method; outline: as §1
[8] = tested on: Escherichia coli; assay: Antimicrobial activity against Escherichia coli E413 by broth macrodilution method; outline: as §2
[9] = tested on: Klebsiella pneumoniae; assay: Antimicrobial activity against Klebsiella pneumoniae E364 by broth macrodilution method; outline: as §2
[10] = tested on: Klebsiella pneumoniae; assay: Antimicrobial activity against Klebsiella pneumoniae E411 by broth macrodilution method; outline: as §2
[11] = tested on: Klebsiella pneumoniae; assay: Antimicrobial activity against Klebsiella pneumoniae E426 by broth macrodilution method; outline: as §2
[12] = tested on: Escherichia coli; assay: Antimicrobial activity against Escherichia coli E430 by broth macrodilution method; outline: as §2
[13] = tested on: Escherichia coli; assay: Antimicrobial activity against Escherichia coli E425 by broth macrodilution method; outline: as §2
[14] = tested on: Escherichia coli; assay: Antimicrobial activity against Escherichia coli E408 by broth macrodilution method; outline: as §2
[15] = tested on: Klebsiella pneumoniae; assay: Antimicrobial activity against Klebsiella pneumoniae E431 by broth macrodilution method; outline: as §2
[16] = tested on: Pseudomonas aeruginosa; assay: Antimicrobial activity against Pseudomonas aeruginosa P335 by broth macrodilution method; outline: as §1
[17] = tested on: Escherichia coli; assay: Antimicrobial activity against Escherichia coli E394 by broth macrodilution method; outline: as §2
[18] = tested on: Enterobacter cloacae; assay: Antimicrobial activity against Enterobacter cloacae E373 by broth macrodilution method; outline: as §1
[19] = tested on: Escherichia coli; assay: Antimicrobial activity against Escherichia coli E435 by broth macrodilution method; outline: as §2
[20] = tested on: Klebsiella pneumoniae; assay: Antimicrobial activity against Klebsiella pneumoniae E371 by broth macrodilution method; outline: as §2
[21] = tested on: Klebsiella pneumoniae; assay: Antimicrobial activity against Klebsiella pneumoniae E354 by broth macrodilution method; outline: as §1
[22] = tested on: Escherichia coli; assay: Antimicrobial activity against Escherichia coli E434 by broth macrodilution method; outline: as §2
[23] = tested on: Escherichia coli; assay: Antimicrobial activity against Escherichia coli E410 by broth macrodilution method; outline: as §1
[24] = tested on: Klebsiella pneumoniae; assay: Antimicrobial activity against Klebsiella pneumoniae E368 by broth macrodilution method; outline: as §2
[25] = tested on: Escherichia coli; assay: Antimicrobial activity against Escherichia coli E409 by broth macrodilution method; outline: as §2
[26] = tested on: Klebsiella pneumoniae; assay: Antimicrobial activity against Klebsiella pneumoniae E369 by broth macrodilution method; outline: as §2
[27] = tested on: Escherichia coli; assay: Antimicrobial activity against Escherichia coli E395 by broth macrodilution method; outline: as §1
[28] = tested on: Klebsiella pneumoniae; assay: Antimicrobial activity against Klebsiella pneumoniae E427 by broth macrodilution method; outline: as §2
[29] = tested on: Escherichia coli; assay: Antimicrobial activity against Escherichia coli E396 by broth macrodilution method; outline: as §1
[30] = tested on: Klebsiella pneumoniae; assay: Antimicrobial activity against Klebsiella pneumoniae E370 by broth macrodilution method; outline: as §2
[31] = tested on: Escherichia coli; assay: Antimicrobial activity against Escherichia coli E424 by broth macrodilution method; outline: as §2
[32] = tested on: Citrobacter freundii; assay: Antimicrobial activity against Citrobacter freundii E384 by broth macrodilution method; outline: as §1
[33] = tested on: Enterobacter cloacae; assay: Antimicrobial activity against Enterobacter cloacae E397 by broth macrodilution method; outline: as §1
[34] = tested on: Klebsiella pneumoniae; assay: Antimicrobial activity against Klebsiella pneumoniae E367 by broth macrodilution method; outline: as §2
[35] = tested on: Escherichia coli; assay: Antimicrobial activity against Escherichia coli E436 by broth macrodilution method; outline: as §2
[36] = tested on: Escherichia coli; assay: Antimicrobial activity against Escherichia coli E412 by broth macrodilution method; outline: as §2
[37] = tested on: Citrobacter freundii; assay: Antimicrobial activity against Citrobacter freundii E400 by broth macrodilution method; outline: as §2
[38] = tested on: Escherichia coli; assay: Antimicrobial activity against Escherichia coli E341 by broth macrodilution method; outline: as §1
[39] = tested on: Klebsiella pneumoniae; assay: Antimicrobial activity against Klebsiella pneumoniae E418 by broth macrodilution method; outline: as §1
[40] = tested on: Pseudomonas aeruginosa; assay: Antimicrobial activity against Pseudomonas aeruginosa P330 by broth macrodilution method; outline: as §1
[41] = tested on: Klebsiella pneumoniae; assay: Antimicrobial activity against Klebsiella pneumoniae E356 by broth macrodilution method; outline: as §1
[42] = tested on: Escherichia coli; assay: Antimicrobial activity against Escherichia coli E342 by broth macrodilution method; outline: as §1
[43] = tested on: Escherichia coli; assay: Antimicrobial activity against Escherichia coli E346 by broth macrodilution method; outline: as §1
[44] = tested on: Escherichia coli; assay: Antimicrobial activity against Escherichia coli E437 by broth macrodilution method; outline: as §1
[45] = tested on: Klebsiella pneumoniae; assay: Antimicrobial activity against Klebsiella pneumoniae E432 by broth macrodilution method; outline: as §1
[46] = tested on: Klebsiella pneumoniae; assay: Antimicrobial activity against Klebsiella pneumoniae E428 by broth macrodilution method; outline: as §1
[47] = tested on: Escherichia coli; assay: Antimicrobial activity against Escherichia coli E439 by broth macrodilution method; outline: as §1
[48] = tested on: Escherichia coli; assay: Antimicrobial activity against Escherichia coli E438 by broth macrodilution method; outline: as §1
[49] = tested on: Klebsiella pneumoniae; assay: Antimicrobial activity against Klebsiella pneumoniae E362 by broth macrodilution method; outline: as §1
[50] = tested on: Klebsiella pneumoniae; assay: Antimicrobial activity against Klebsiella pneumoniae E366 by broth macrodilution method; outline: as §1

Measured: MIC

C[C@H]1COc2c(N3CCN(C)CC3)c(F)cc3c(=O)c(C(=O)O)cn1c23.C[C@H]1COc2c(N3CCN(C)CC3)c(F)cc3c(=O)c(C(=O)O)cn1c23.O [LEVOFLOXACIN]
8 µg/mL: [8] | [24] | [25] | [36]
4 µg/mL: [11] | [15] | [23]
2 µg/mL: [9] | [10] | [13] | [28]
16 µg/mL: [2] | [3] | [6] | [7] | [16] | [21] | [27] | [29] | [33]
64 µg/mL: [26]
0.06 µg/mL: [1] | [18]
0.125 µg/mL: [12] | [19] | [22] | [32] | [35]
32 µg/mL: [14] | [17] | [20] | [30] | [37]
0.25 µg/mL: [4] | [5] | [31] | [34]

I: H-[Api]DKGSYLPRPTPPRPIYN[NMeR]N[Dab]-NH2 / II: H-[Api]DKGSYLPRPTPPRPIYN[NMeR]N (amide I:21-II:C)
256 µg/mL: [40] | [42]
64 µg/mL: [43] | [31]
8 µg/mL: [7] | [39] | [9] | [10] | [41] | [19] | [21] | [22] | [46] | [24] | [26] | [28] | [47] | [48] | [33] | [35] | [36] | [37]
4 µg/mL: [1] | [4] | [5] | [11] | [15] | [18] | [44] | [23] | [30] | [49]
32 µg/mL: [3] | [6] | [8] | [13] | [17] | [20] | [27]
128 µg/mL: [16] | [45]
16 µg/mL: [2] | [38] | [12] | [14] | [25] | [29] | [34] | [50]
512 µg/mL: [32]
